Source: paper PMC6407616 (Molecular cell, 2018)

Legend:
ZMET2 [1] = target: T1, ZMET2 (Zea mays, UniProt Q9AXT8); experiment: DNA methyltransferase assay on unmethylated or hemimethylated 38 bp duplexed DNA; type: biochemical; settings: 300 nM 38 bp duplex; single-turnover, saturating ZMET2; no peptide; n=2
T1 sequence (Q9AXT8 1-912): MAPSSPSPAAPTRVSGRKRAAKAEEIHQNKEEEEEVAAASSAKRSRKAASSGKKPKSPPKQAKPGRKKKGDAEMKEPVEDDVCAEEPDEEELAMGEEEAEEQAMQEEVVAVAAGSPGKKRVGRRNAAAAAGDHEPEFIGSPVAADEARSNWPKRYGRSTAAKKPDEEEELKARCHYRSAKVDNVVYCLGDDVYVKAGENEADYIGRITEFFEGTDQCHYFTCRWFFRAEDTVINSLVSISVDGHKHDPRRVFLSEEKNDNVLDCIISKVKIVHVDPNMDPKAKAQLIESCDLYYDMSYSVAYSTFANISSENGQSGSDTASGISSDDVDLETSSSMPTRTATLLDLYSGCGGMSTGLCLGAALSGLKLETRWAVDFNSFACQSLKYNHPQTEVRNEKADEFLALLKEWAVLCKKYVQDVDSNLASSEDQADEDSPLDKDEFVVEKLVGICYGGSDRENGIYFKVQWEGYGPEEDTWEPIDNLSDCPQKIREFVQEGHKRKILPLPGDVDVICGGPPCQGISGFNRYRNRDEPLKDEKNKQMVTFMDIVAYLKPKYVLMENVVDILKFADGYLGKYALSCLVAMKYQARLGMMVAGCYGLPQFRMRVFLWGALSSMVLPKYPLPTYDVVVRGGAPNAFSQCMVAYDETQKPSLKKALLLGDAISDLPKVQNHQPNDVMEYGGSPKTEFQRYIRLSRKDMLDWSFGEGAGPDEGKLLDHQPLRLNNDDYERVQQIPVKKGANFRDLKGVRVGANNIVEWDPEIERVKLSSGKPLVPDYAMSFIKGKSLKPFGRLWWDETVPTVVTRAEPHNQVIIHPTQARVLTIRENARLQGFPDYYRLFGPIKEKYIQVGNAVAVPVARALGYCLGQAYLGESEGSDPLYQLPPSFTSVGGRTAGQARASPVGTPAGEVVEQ

[2] = target: H3Kc9me3 601 dinucleosome with 20 bp DNA linker (Xenopus laevis); experiment: negative stain electron microscopy
ZMET2 [3] = target: ZMET2 (Zea mays, UniProt Q9AXT8 1-912); experiment: fluorescence polarization
[4] = Size-exclusion chromatography coupled to multi angle light scattering; type: physicochemical; settings: 20 mM Tris-HCl pH 8.0, 150 mM NaCl, 1 mM DTT; Figure S1E
How it was run: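 Recombinant ZMET2 was expressed with 0.2 mM IPTG at 20°C for 16–18 h, then purified by imidazole elution, TEV cleavage, Q anion exchange and Superdex 200 gel filtration. Samples were filtered and injected onto an S 050 size-exclusion column equilibrated overnight in MALS buffer. Molar mass was read by inline multi-angle light scattering with refractive index detection.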

[5] = FP binding of ZMET2 mutants to H3K9me2 tail peptides; settings: in words; fluorescence polarization; n=2
H3Kc9me3 mononucleosomes = experiment: FP binding of ZMET2 mutants to H3Kc9me3 mononucleosomes; set-up: species or system Xenopus laevis
naked 157 bp DNA = type: biochemical; settings: in words, H3K9me0/2 peptides in trans, Figure S4E

Molecule: unmethylated: AACGCAGCATGCGCTGCTAGC GCAGCTAGCGCTGCATG (DNA AACGCAGCATGCGCTGCTAGCGCAGCTAGCGCTGCATG; DNA, backbone not given here)
- rate constant, 38 bp duplexed DNA without peptide (ZMET2 [1]): 5.3E-5 (±1.1E-5) min^−1

Molecule: full-length recombinant ZMET2 (wild type) (from UniProt Q9AXT8 1-912) (enzyme)
- stoichiometry N (ZMET2 per dinucleosome) [2]: 1

B1: 38 bp unmethylated duplex (dsDNA)
DNA 1: AACGCAGCATGCGCTGCTAGCGCAGCTAGCGCTGCATG
DNA 2: CATGCAGCGCTAGCTGCGCTAGCAGCGCATGCTGCGTT
- binding signal (ZMET2 [3]): 32 fold tighter than without H3K9me2

B2: 38 bp hemimethylated duplex (dsDNA)
DNA 1: AACGCAGCATGCGCTGCTAGCGCAGCTAGCGCTGCATG
DNA 2: CATGCAGCGCTAGCTGCGCTAGCAGCGCATGCTGCGTT
modifications: 5mC at positions 5, 14, 23 and 32 of strand 1; complement unmethylated
- binding signal (ZMET2 [3]): 36 fold tighter than without H3K9me2

B3: ZMET2: full-length recombinant maintenance DNA methyltransferase from Zea mays (protein)
chain: MAPSSPSPAAPTRVSGRKRAAKAEEIHQNKEEEEEVAAASSAKRSRKAASSGKKPKSPPKQAKPGRKKKGDAEMKEPVEDDVCAEEPDEEELAMGEEEAEEQAMQEEVVAVAAGSPGKKRVGRRNAAAAAGDHEPEFIGSPVAADEARSNWPKRYGRSTAAKKPDEEEELKARCHYRSAKVDNVVYCLGDDVYVKAGENEADYIGRITEFFEGTDQCHYFTCRWFFRAEDTVINSLVSISVDGHKHDPRRVFLSEEKNDNVLDCIISKVKIVHVDPNMDPKAKAQLIESCDLYYDMSYSVAYSTFANISSENGQSGSDTASGISSDDVDLETSSSMPTRTATLLDLYSGCGGMSTGLCLGAALSGLKLETRWAVDFNSFACQSLKYNHPQTEVRNEKADEFLALLKEWAVLCKKYVQDVDSNLASSEDQADEDSPLDKDEFVVEKLVGICYGGSDRENGIYFKVQWEGYGPEEDTWEPIDNLSDCPQKIREFVQEGHKRKILPLPGDVDVICGGPPCQGISGFNRYRNRDEPLKDEKNKQMVTFMDIVAYLKPKYVLMENVVDILKFADGYLGKYALSCLVAMKYQARLGMMVAGCYGLPQFRMRVFLWGALSSMVLPKYPLPTYDVVVRGGAPNAFSQCMVAYDETQKPSLKKALLLGDAISDLPKVQNHQPNDVMEYGGSPKTEFQRYIRLSRKDMLDWSFGEGAGPDEGKLLDHQPLRLNNDDYERVQQIPVKKGANFRDLKGVRVGANNIVEWDPEIERVKLSSGKPLVPDYAMSFIKGKSLKPFGRLWWDETVPTVVTRAEPHNQVIIHPTQARVLTIRENARLQGFPDYYRLFGPIKEKYIQVGNAVAVPVARALGYCLGQAYLGESEGSDPLYQLPPSFTSVGGRTAGQARASPVGTPAGEVVEQ
modifications: left off: 6xHis, N-terminal, cleaved | SUMO, N-terminal, state not stated
- oligomeric state by molar mass measurement [4]: monomer

B4: BAHx: ZMET2 mutated in the aromatic cage of the BAH domain (W224L) (protein)
chain: MAPSSPSPAAPTRVSGRKRAAKAEEIHQNKEEEEEVAAASSAKRSRKAASSGKKPKSPPKQAKPGRKKKGDAEMKEPVEDDVCAEEPDEEELAMGEEEAEEQAMQEEVVAVAAGSPGKKRVGRRNAAAAAGDHEPEFIGSPVAADEARSNWPKRYGRSTAAKKPDEEEELKARCHYRSAKVDNVVYCLGDDVYVKAGENEADYIGRITEFFEGTDQCHYFTCRLFFRAEDTVINSLVSISVDGHKHDPRRVFLSEEKNDNVLDCIISKVKIVHVDPNMDPKAKAQLIESCDLYYDMSYSVAYSTFANISSENGQSGSDTASGISSDDVDLETSSSMPTRTATLLDLYSGCGGMSTGLCLGAALSGLKLETRWAVDFNSFACQSLKYNHPQTEVRNEKADEFLALLKEWAVLCKKYVQDVDSNLASSEDQADEDSPLDKDEFVVEKLVGICYGGSDRENGIYFKVQWEGYGPEEDTWEPIDNLSDCPQKIREFVQEGHKRKILPLPGDVDVICGGPPCQGISGFNRYRNRDEPLKDEKNKQMVTFMDIVAYLKPKYVLMENVVDILKFADGYLGKYALSCLVAMKYQARLGMMVAGCYGLPQFRMRVFLWGALSSMVLPKYPLPTYDVVVRGGAPNAFSQCMVAYDETQKPSLKKALLLGDAISDLPKVQNHQPNDVMEYGGSPKTEFQRYIRLSRKDMLDWSFGEGAGPDEGKLLDHQPLRLNNDDYERVQQIPVKKGANFRDLKGVRVGANNIVEWDPEIERVKLSSGKPLVPDYAMSFIKGKSLKPFGRLWWDETVPTVVTRAEPHNQVIIHPTQARVLTIRENARLQGFPDYYRLFGPIKEKYIQVGNAVAVPVARALGYCLGQAYLGESEGSDPLYQLPPSFTSVGGRTAGQARASPVGTPAGEVVEQ
modifications: left off: 6xHis, N-terminal, cleaved | SUMO, N-terminal, state not stated
- binding to H3K9me2 peptides relative to wild type ZMET2 [5]: did not show a defect, showing instead modestly tighter binding
- affinity for H3Kc9me3 nucleosomes relative to wild type ZMET2 (H3Kc9me3 mononucleosomes; in words, n=4): modestly tighter affinity for H3Kc9me3 nucleosomes

B5: CDx: ZMET2 mutated in the aromatic cage of the CD (F441A) (protein)
chain: MAPSSPSPAAPTRVSGRKRAAKAEEIHQNKEEEEEVAAASSAKRSRKAASSGKKPKSPPKQAKPGRKKKGDAEMKEPVEDDVCAEEPDEEELAMGEEEAEEQAMQEEVVAVAAGSPGKKRVGRRNAAAAAGDHEPEFIGSPVAADEARSNWPKRYGRSTAAKKPDEEEELKARCHYRSAKVDNVVYCLGDDVYVKAGENEADYIGRITEFFEGTDQCHYFTCRWFFRAEDTVINSLVSISVDGHKHDPRRVFLSEEKNDNVLDCIISKVKIVHVDPNMDPKAKAQLIESCDLYYDMSYSVAYSTFANISSENGQSGSDTASGISSDDVDLETSSSMPTRTATLLDLYSGCGGMSTGLCLGAALSGLKLETRWAVDFNSFACQSLKYNHPQTEVRNEKADEFLALLKEWAVLCKKYVQDVDSNLASSEDQADEDSPLDKDEAVVEKLVGICYGGSDRENGIYFKVQWEGYGPEEDTWEPIDNLSDCPQKIREFVQEGHKRKILPLPGDVDVICGGPPCQGISGFNRYRNRDEPLKDEKNKQMVTFMDIVAYLKPKYVLMENVVDILKFADGYLGKYALSCLVAMKYQARLGMMVAGCYGLPQFRMRVFLWGALSSMVLPKYPLPTYDVVVRGGAPNAFSQCMVAYDETQKPSLKKALLLGDAISDLPKVQNHQPNDVMEYGGSPKTEFQRYIRLSRKDMLDWSFGEGAGPDEGKLLDHQPLRLNNDDYERVQQIPVKKGANFRDLKGVRVGANNIVEWDPEIERVKLSSGKPLVPDYAMSFIKGKSLKPFGRLWWDETVPTVVTRAEPHNQVIIHPTQARVLTIRENARLQGFPDYYRLFGPIKEKYIQVGNAVAVPVARALGYCLGQAYLGESEGSDPLYQLPPSFTSVGGRTAGQARASPVGTPAGEVVEQ
modifications: left off: 6xHis, N-terminal, cleaved | SUMO, N-terminal, state not stated
- rate constant relative to wild type ZMET2, naked DNA (naked 157 bp DNA): comparable to wild type ZMET2
- binding to H3K9me2 peptides relative to wild type ZMET2 [5]: significantly decreased compared to wild type ZMET2
- fold decrease in affinity for H3Kc9me3 nucleosomes vs wild type ZMET2 (H3Kc9me3 mononucleosomes; fluorescence polarization, n=2): 4 fold
